# Experimental data reported in ChEMBL document CHEMBL1138404, “Bisindole alkaloids of the topsentin and hamacanthin classes from a marine sponge Spongosorites sp” (J Nat Prod, 2007).
# Legend:
# Enterobacter cloacae [1] = experiment: Antibacterial activity against […] Enterobacter cloacae 1321E; format: functional
# Outline: (§1)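 Agar dilution MIC: Mueller Hinton agar plates containing 17 serial dilutions of sample (final 25 to 0.002 μg/mL), meropenem and imipenem as standards. Strains grown 18 h at 37 °C in Fleisch extract broth (10% horse serum for some strains), spotted onto plates by automatic inoculator; MIC read after 18 h incubation.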
# Escherichia coli [2] = experiment: Antibacterial activity against […] Escherichia coli DC0; format: functional; outline: as §1
# Escherichia coli [3] = experiment: Antibacterial activity against […] Escherichia coli DC2; format: functional; outline: as §1
# Pseudomonas aeruginosa [4] = experiment: Antibacterial activity against […] Pseudomonas aeruginosa 9027; format: functional; outline: as §1
# [5] = Cytotoxicity against human HCT15 cell line; format: cell-based; details: HCT-15 cells, read-out: ED50 (the source's name)
# Escherichia coli [6] = experiment: Antibacterial activity against […] Escherichia coli 1507E; format: functional; outline: as §1
# Klebsiella aerogenes = experiment: Antibacterial activity against […] Klebsiella aerogenes 1522E; format: functional; outline: as §1
# Escherichia coli [7] = experiment: Antibacterial activity against […] Escherichia coli 078; format: functional; outline: as §1
# Pseudomonas aeruginosa [8] = experiment: Antibacterial activity against […] Pseudomonas aeruginosa 1592E; format: functional; outline: as §1
# Staphylococcus aureus [9] = experiment: Antibacterial activity against methicillin-resistant Staphylococcus aureus SG511; format: functional; outline: as §1
# Enterococcus faecium = experiment: Antibacterial activity against […] Streptococcus faecium MD8b; format: functional; outline: as §1
# [10] = Cytotoxicity against human A549 cell line; format: cell-based; details: A549 cells, read-out: ED50 (the source's name)
# Klebsiella oxytoca = experiment: Antibacterial activity against […] Klebsiella oxytoca 1082E; format: functional; outline: as §1
# Pseudomonas aeruginosa [11] = experiment: Antibacterial activity against […] Pseudomonas aeruginosa 1771; format: functional; outline: as §1
# Staphylococcus aureus [12] = experiment: Antibacterial activity against methicillin-resistant Staphylococcus aureus 503; format: functional; outline: as §1
# [13] = Cytotoxicity against human SK-OV-3 cell line; format: cell-based; details: SK-OV-3 cells, read-out: ED50 (the source's name)
# [14] = Cytotoxicity against human XF498 cell line; format: cell-based; details: XF498 cells, read-out: ED50 (the source's name)
# Salmonella typhimurium = experiment: Antibacterial activity against […] Salmonella Typhimurium; format: functional, Salmonella enterica subsp. enterica serovar Typhimurium; details: Salmonella enterica; outline: as §1
# Enterobacter cloacae [15] = experiment: Antibacterial activity against […] Enterobacter cloacae P99; format: functional; outline: as §1
# Pseudomonas aeruginosa [16] = experiment: Antibacterial activity against […] Pseudomonas aeruginosa 1771M; format: functional; outline: as §1
# Staphylococcus aureus [17] = experiment: Antibacterial activity against methicillin-resistant Staphylococcus aureus 285; format: functional; outline: as §1
# Streptococcus pyogenes [18] = experiment: Antibacterial activity against methicillin-resistant Streptococcus pyogenes 308A; format: functional; outline: as §1
# Escherichia coli [19] = experiment: Antibacterial activity against […] Escherichia coli TEM; format: functional; outline: as §1
# [20] = Cytotoxicity against human SK-MEL-2 cell line; format: cell-based; details: SK-MEL-2 cells, read-out: ED50 (the source's name)
# Streptococcus pyogenes [21] = experiment: Antibacterial activity against methicillin-resistant Streptococcus pyogenes 77A; format: functional; outline: as §1
Structure (SMILES),MIC (Enterobacter cloacae [1]) [µg/mL],MIC (Escherichia coli [2]) [µg/mL],MIC (Escherichia coli [3]) [µg/mL],MIC (Pseudomonas aeruginosa [4]) [µg/mL],CC50 [5] [µg/mL],MIC (Escherichia coli [6]) [µg/mL],MIC (Klebsiella aerogenes) [µg/mL],MIC (Pseudomonas aeruginosa [8]) [µg/mL],MIC (Staphylococcus aureus [9]) [µg/mL],CC50 [10] [µg/mL],MIC (Klebsiella oxytoca) [µg/mL],MIC (Pseudomonas aeruginosa [11]) [µg/mL],MIC (Staphylococcus aureus [12]) [µg/mL],CC50 [13] [µg/mL],CC50 [14] [µg/mL],MIC (Pseudomonas aeruginosa [16]) [µg/mL],MIC (Staphylococcus aureus [17]) [µg/mL],MIC (Streptococcus pyogenes [18]) [µg/mL],CC50 [20] [µg/mL],MIC (Streptococcus pyogenes [21]) [µg/mL],further results
O=C1N[C@@H](c2c[nH]c3ccccc23)CN=C1c1c[nH]c2ccccc12,> 25,> 25,> 25,> 25,4.1,> 25,> 25,25,> 25,8.3,> 25,25,> 25,11.5,17.1,> 25,> 25,25,5,25,MIC (Escherichia coli [7]): > 25 µg/mL; MIC (Enterococcus faecium): > 25 µg/mL; MIC (Salmonella typhimurium): > 25 µg/mL; MIC (Enterobacter cloacae [15]): > 25 µg/mL; MIC (Escherichia coli [19]): > 25 µg/mL
O=C1NC[C@@H](c2c[nH]c3ccccc23)N=C1c1c[nH]c2ccccc12,> 25,> 25,> 25,> 25,4.79,> 25,> 25,25,> 25,11.7,> 25,25,> 25,12.6,24.1,> 25,> 25,> 25,13.7,> 25,MIC (Escherichia coli [7]): > 25 µg/mL; MIC (Enterococcus faecium): > 25 µg/mL; MIC (Salmonella typhimurium): > 25 µg/mL; MIC (Enterobacter cloacae [15]): > 25 µg/mL; MIC (Escherichia coli [19]): > 25 µg/mL
O=C1NC[C@@H](c2c[nH]c3ccccc23)N[C@H]1c1c[nH]c2cc(Br)ccc12,> 25,> 25,> 25,> 25,> 10,> 25,> 25,> 25,> 25,9.67,> 25,> 25,> 25,5.67,9.74,> 25,> 25,25,> 10,> 25,MIC (Escherichia coli [7]): > 25 µg/mL; MIC (Enterococcus faecium): > 25 µg/mL; MIC (Salmonella typhimurium): > 25 µg/mL; MIC (Enterobacter cloacae [15]): > 25 µg/mL; MIC (Escherichia coli [19]): > 25 µg/mL
O=C1N[C@H](c2c[nH]c3ccccc23)CN[C@H]1c1c[nH]c2cc(Br)ccc12,,,,,> 10,,,,,> 10,,,,4.92,> 10,,,,> 10,,
O=C1NC[C@@H](c2c[nH]c3cc(Br)ccc23)N[C@H]1c1c[nH]c2ccccc12,> 25,> 25,> 25,> 25,6.3,> 25,> 25,25,> 25,4.2,> 25,25,> 25,6,6.8,> 25,> 25,25,7.1,> 25,MIC (Escherichia coli [7]): > 25 µg/mL; MIC (Enterococcus faecium): > 25 µg/mL; MIC (Salmonella typhimurium): > 25 µg/mL; MIC (Enterobacter cloacae [15]): > 25 µg/mL; MIC (Escherichia coli [19]): > 25 µg/mL
O=C1NC[C@@H](c2c[nH]c3ccccc23)N[C@H]1c1c[nH]c2ccccc12,,,,,> 10,,,,,> 10,,,,9.64,> 10,,,,> 10,,
O=C1N[C@H](c2c[nH]c3cc(Br)ccc23)CN[C@H]1c1c[nH]c2ccccc12,> 25,> 25,> 25,> 25,6.3,> 25,> 25,25,> 25,7.5,> 25,25,> 25,12.1,19.1,> 25,> 25,> 25,13.1,> 25,MIC (Escherichia coli [7]): > 25 µg/mL; MIC (Enterococcus faecium): > 25 µg/mL; MIC (Salmonella typhimurium): > 25 µg/mL; MIC (Enterobacter cloacae [15]): > 25 µg/mL; MIC (Escherichia coli [19]): > 25 µg/mL
O=C1NC[C@@H](c2c[nH]c3cc(Br)ccc23)N=C1c1c[nH]c2ccccc12 [(R)-6'-DEBROMOHAMACANTHIN B],> 25,> 25,25,> 25,4.2,> 25,> 25,> 25,12.5,3.71,25,25,12.5,8.5,8.3,25,12.5,6.3,7.6,12.5,MIC (Escherichia coli [7]): > 25 µg/mL; MIC (Enterococcus faecium): > 25 µg/mL; MIC (Salmonella typhimurium): > 25 µg/mL; MIC (Enterobacter cloacae [15]): > 25 µg/mL; MIC (Escherichia coli [19]): > 25 µg/mL
COc1cccc2c1C(=O)c1c(O)c3c(c(O)c1C2=O)C[C@@](O)(C(=O)CO)C[C@@H]3O[C@H]1C[C@H](N)[C@H](O)[C@H](C)O1 [DOXORUBICIN],,,,,0.02,,,,,0.01,,,,0.03,0.01,,,,0.01,,
O=C1N[C@@H](c2c[nH]c3cc(Br)ccc23)CN=C1c1c[nH]c2cc(Br)ccc12 [HAMACANTHIN A],,,,,4.66,,,,,4.49,,,,5.24,5.6,,,,5.44,,
O=C1NC[C@H](c2c[nH]c3cc(Br)ccc23)N=C1c1c[nH]c2cc(Br)ccc12 [HAMACANTHIN B],,,,,1.52,,,,,2.14,,,,2.61,2.93,,,,1.59,,
C[C@@H](O)[C@H]1C(=O)N2C(C(=O)O)=C(S[C@@H]3CN[C@H](C(=O)N(C)C)C3)[C@H](C)[C@H]12 [MEROPENEM],,,0.013,,,,,0.098,0.049,,0.049,0.391,0.049,,,0.049,0.098,0.004,,0.004,
O=C(C1=NC(c2c[nH]c3cc(Br)ccc23)CN1)c1c[nH]c2ccccc12 (stereo not given) [SPONGOTINE A],,,,,9.8,,,,,6.82,,,,3.71,7.22,,,,5.04,,
O=C(C1=NC(c2c[nH]c3cc(Br)ccc23)CN1)c1c[nH]c2cc(Br)ccc12 (stereo not given) [SPONGOTINE C],,,,,4.88,,,,,5.22,,,,4.81,5.16,,,,4.82,,
